Data as given in ChEMBL document CHEMBL1125847, “Interaction of GTP derivatives with cellular and oncogenic ras-p21 proteins” (J Med Chem, 1991).

How the values were obtained:
[1] = target: GTPase HRas (Homo sapiens) (UniProt P01112); assay: Inhibitory [3H]GDP concentration against cellular p21 Ha-ras
Summary of the method: (§1)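 Filter-binding competition: GDP-bound Ha-ras p21 (1 μM; 1 μg) with [3H]GDP (3 μM per footnote, 2 μM in methods) plus analogue over a concentration range, in 50 mM Tris-HCl pH 7.5, 10 mM DTT, 0.5 mM MgCl2, 100 mM NH4Cl, 5 mM EDTA, 45 min, 37 °C. Quenched with cold Mg2+, filtered through nitrocellulose, counted. Krel = [3H]GDP concentration/analogue concentration at 50% inhibition.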

[2] = target: GTPase HRas (Homo sapiens) (UniProt P01112); assay: Inhibitory [3H]GDP concentration against oncogenic Ha-ras protein (p21 Leu-61); summary of the method: as §1

Sequence of GTPase HRas (Homo sapiens) (P01112 whole entry, looked up): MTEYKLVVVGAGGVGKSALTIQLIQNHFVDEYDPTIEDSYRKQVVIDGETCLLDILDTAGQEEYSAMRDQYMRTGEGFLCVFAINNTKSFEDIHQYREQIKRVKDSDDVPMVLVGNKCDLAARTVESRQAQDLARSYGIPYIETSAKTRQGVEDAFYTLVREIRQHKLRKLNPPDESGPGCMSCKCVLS

| SMILES | K rel [1] | K rel [2] |
| --- | --- | --- |
| Nc1nc(O)c2ncn([C@H]3O[C@@H](COP(=O)(O)OP(=O)(O)OP(=O)(O)O)[C@H](O)[C@@H]3O)c2n1 | 1.1 | 1.2 |
| O=P(O)(O)OP(=O)(O)OP(=O)(O)OC[C@@H]1OC(n2cnc3c(O)ncnc32)[C@@H](O)[C@H]1O (stereo not given in full) | 0.11 | 0.09 |
| Nc1nc(O)c2ncn(COC(CO)COP(=O)(O)OP(=O)(O)OP(=O)(O)O)c2n1 (stereo not given) | 0.0014 | 0.0018 |
| CN1CN(C2O[C@@H](COP(=O)(O)OP(=O)(O)OP(=O)(O)O)[C@H](O)[C@@H]2O)c2nc(N)nc(O)c21 (stereo not given in full) | 0.0024 | 0.002 |
| CCCCc1ccc(Nc2nc(O)c3ncn(C4O[C@@H](COP(=O)(O)OP(=O)(O)OP(=O)(O)O)[C@H](O)[C@@H]4O)c3n2)cc1 (stereo not given in full) | 3.3 | 6 |
| Cc1ccc(Nc2nc(O)c3ncn(C4O[C@@H](COP(=O)(O)OP(=O)(O)OP(=O)(O)O)[C@H](O)[C@@H]4O)c3n2)cc1 (stereo not given in full) | 1.14 | 1.34 |
| O=P(O)(O)OP(=O)(O)OP(=O)(O)OC[C@@H]1OC(n2cnc3c(O)nc(Nc4ccc(Br)cc4)nc32)[C@@H](O)[C@H]1O (stereo not given in full) | 2.28 | 2.1 |
| Nc1nc(O)c2ccn(C3O[C@@H](COP(=O)(O)OP(=O)(O)OP(=O)(O)O)[C@H](O)[C@@H]3O)c2n1 (stereo not given in full) | 0.08 | 0.05 |
| O=P(O)(O)OP(=O)(O)OP(=O)(O)OC[C@@H]1OC(n2cnc3c(O)nc(Br)nc32)[C@@H](O)[C@H]1O (stereo not given in full) | 0.04 | 0.05 |
| Nc1nc2c(ncn2COCCOP(=O)(O)OP(=O)(O)OP(=O)(O)O)c(=O)[nH]1 | 0.0012 | 0.0011 |
| O=P(O)(O)OP(=O)(O)OP(=O)(O)OC[C@@H]1OC(n2cnc3c(O)nc(NCCCCc4ccccc4)nc32)[C@@H](O)[C@H]1O (stereo not given in full) | 1.19 | 1.1 |
| O=P(O)(O)OP(=O)(O)OP(=O)(O)OC[C@@H]1OC(n2cnc3c(O)nc(Nc4ccc(F)cc4)nc32)[C@@H](O)[C@H]1O (stereo not given in full) | 1.77 | 2.38 |
| Nc1nc2c(ncn2[C@H]2CC[C@@H](COP(=O)(O)OP(=O)(O)OP(=O)(O)O)O2)c(=O)[nH]1 | 0.28 | 0.18 |
| Nc1nc(O)c2ncn(C3OC(COP(=O)(O)OP(=O)(O)OP(=O)(O)O)CC3O)c2n1 (stereo not given) | 0.85 | 0.85 |
| CCCCNc1nc(O)c2ncn(C3O[C@@H](COP(=O)(O)OP(=O)(O)OP(=O)(O)O)[C@H](O)[C@@H]3O)c2n1 (stereo not given in full) | 0.59 | 0.68 |
